Laboratory results from ChEMBL document CHEMBL3525925, “In vitro studies on the oxidative metabolism of 20(s)-ginsenoside Rh2 in human, monkey, dog, rat, and mouse liver microsomes, and human liver s9” (Drug Metab Dispos, 2012).

Columns and labels:
Liver cytosol [1] = test: Drug metabolism in human liver cytosol assessed as 26-carboxy,20(S)-Ginsenoside Rh2 formation at 10 uM by LC/MS analysis in presence of 50 uM disulfiram aldehyde dehydrogenase inhibitor; type: ADME
Summary of the method: (§1)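 Pooled human liver cytosol (1 mg/ml) with 2 mM NAD+ and inhibitor in 100 mM potassium phosphate pH 7.4; inhibitors given from DMSO, 0.1% v/v final. After 15 min preincubation at 37°C, started with 10 μM M1-1 or 26-aldehyde-Rh2. Run 60 min, stopped with ice-cold acetonitrile. Duplicates, uninhibited controls; M2-3 acid measured by LC/MSn.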

Liver microsome [2] = test: Retention time in human liver microsomes treated with 10 uM 20(S)-ginsenoside Rh2 by MS2 spectra; type: ADME
Summary of the method: (§2)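 Samples: incubation mixed with equal volume methanol, centrifuged at 14,000g for 5 min, dried under nitrogen at 40°C, reconstituted. Separated on Eclipse XDB-C18 (4.6 × 150 mm, 5 μm) at 0.5 ml/min. Gradient: 0.1% formic acid in methanol against 0.1% formic acid in 5 mM ammonium acetate, 70% to 100% organic over 17 min. Ion-trap MSn detection.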

Liver microsome [3] = test: Drug level in Sprague-Dawley rat liver microsomes treated with 10 uM 20(S)-ginsenoside Rh2 for 60 mins by MS2 spectra; type: ADME; conditions: 1 h
Summary of the method: (§3)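 Rh2 at 10 μM final (from methanol stock; 0.1% v/v methanol final) in 100 mM potassium phosphate pH 7.4 with 2 mM NADPH, open-to-air tubes at 37°C. 3 min preincubation, then started with liver microsomes or S9 at 1 mg/ml protein. Incubated 60 min, stopped with equal volume ice-cold acetonitrile. Controls lacked NADPH; duplicates. Metabolites detected by LC/ion-trap MSn.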

Liver [4] = test: Drug level in human liver S9 fraction treated with 10 uM 20(S)-ginsenoside Rh2 for 60 mins by MS2 spectra; type: ADME, subcellular; conditions: s9, 1 h; summary of the method: as §3
Liver cytosol [5] = test: Drug metabolism in human liver cytosol assessed as 26-carboxy,20(S)-Ginsenoside Rh2 formation at 10 uM by LC/MS analysis in presence of 100 uM raloxifene aldehyde oxidase inhibitor; type: ADME; conditions: in the assay text read “100 nM raloxifene” for “100 uM raloxifene”; summary of the method: as §1
Cytochrome P450 3A4 = Cytochrome P450 3A4 (Homo sapiens, UniProt P08684); test: Drug level in human recombinant CYP3A4 treated with 10 uM 20(S)-ginsenoside Rh2 for 60 mins by MS2 spectra; type: ADME; conditions: recombinant enzyme, 1 h
Cytochrome P450 3A4, sequence (P08684 whole entry): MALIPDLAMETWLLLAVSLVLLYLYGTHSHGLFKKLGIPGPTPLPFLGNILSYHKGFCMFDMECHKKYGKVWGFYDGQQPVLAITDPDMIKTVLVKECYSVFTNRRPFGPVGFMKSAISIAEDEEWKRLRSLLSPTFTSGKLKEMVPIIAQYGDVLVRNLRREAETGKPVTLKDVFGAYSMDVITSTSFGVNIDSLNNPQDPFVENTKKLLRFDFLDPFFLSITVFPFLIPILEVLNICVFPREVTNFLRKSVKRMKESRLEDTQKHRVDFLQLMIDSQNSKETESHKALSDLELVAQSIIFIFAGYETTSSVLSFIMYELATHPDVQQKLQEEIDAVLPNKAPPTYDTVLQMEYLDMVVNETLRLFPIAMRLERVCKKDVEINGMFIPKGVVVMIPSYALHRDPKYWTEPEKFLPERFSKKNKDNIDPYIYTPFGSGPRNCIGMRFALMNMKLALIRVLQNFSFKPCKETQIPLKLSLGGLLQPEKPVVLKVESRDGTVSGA
Summary of the method: (§4)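 Recombinant human P450 (50 nM) with 10 μM Rh2 under the microsomal conditions: 100 mM potassium phosphate pH 7.4, 2 mM NADPH, 37°C for 60 min. Stopped with equal volume ice-cold acetonitrile. Run in duplicate; products analysed by LC/ion-trap MSn.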

Liver [6] = test: Drug level in CD-1 mouse liver microsomes treated with 10 uM 20(S)-ginsenoside Rh2 for 60 mins by MS2 spectra; type: ADME; conditions: 1 h; summary of the method: as §3
Liver cytosol [7] = test: Drug metabolism in human liver cytosol assessed as 26-carboxy,20(S)-Ginsenoside Rh2 formation at 10 uM by LC/MS analysis in presence of 50 uM 4-methylpyrazole alcohol dehydrogenase inhibitor; type: ADME; summary of the method: as §1
Liver [8] = test: Retention time in human liver S9 fraction treated with 10 uM 20(S)-ginsenoside Rh2 by MS2 spectra; type: ADME, subcellular; summary of the method: as §2
Liver microsome [9] = test: Drug level in beagle dog liver microsomes treated with 10 uM 20(S)-ginsenoside Rh2 for 60 mins by MS2 spectra; type: ADME, Canis lupus familiaris; conditions: 1 h; summary of the method: as §3
Cytochrome P450 3A5 = Cytochrome P450 3A5 (Homo sapiens, UniProt P20815); test: Drug level in human recombinant CYP3A5 treated with 10 uM 20(S)-ginsenoside Rh2 for 60 mins by MS2 spectra; type: ADME; conditions: recombinant enzyme, 1 h; summary of the method: as §4
Cytochrome P450 3A5, sequence (P20815 whole entry): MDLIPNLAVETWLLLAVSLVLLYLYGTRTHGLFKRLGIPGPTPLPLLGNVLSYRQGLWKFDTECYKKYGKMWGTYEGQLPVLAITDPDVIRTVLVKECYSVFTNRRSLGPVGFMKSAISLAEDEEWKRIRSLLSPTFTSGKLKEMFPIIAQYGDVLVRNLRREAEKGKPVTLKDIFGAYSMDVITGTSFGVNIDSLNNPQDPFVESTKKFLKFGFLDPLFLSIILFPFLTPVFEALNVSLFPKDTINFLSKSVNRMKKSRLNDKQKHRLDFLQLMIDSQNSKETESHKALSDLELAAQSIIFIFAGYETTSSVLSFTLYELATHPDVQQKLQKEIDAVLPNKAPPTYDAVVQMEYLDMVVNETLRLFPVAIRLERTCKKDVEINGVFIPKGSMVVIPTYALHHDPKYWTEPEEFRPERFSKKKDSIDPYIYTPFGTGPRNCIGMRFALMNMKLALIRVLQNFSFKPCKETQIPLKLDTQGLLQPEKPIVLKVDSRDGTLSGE

[10] = Drug level in cynomolgus monkey liver microsomes treated with 10 uM 20(S)-ginsenoside Rh2 for 60 mins by MS2 spectra; type: ADME, Macaca fascicularis; conditions: 1 h; summary of the method: as §3
Liver microsome [11] = test: Drug level in human liver microsomes treated with 10 uM 20(S)-ginsenoside Rh2 for 60 mins by MS2 spectra; type: ADME; conditions: 1 h; summary of the method: as §3
[12] = Retention time in cynomolgus monkey liver microsomes treated with 10 uM 20(S)-ginsenoside Rh2 by MS2 spectra; type: ADME, Macaca fascicularis; summary of the method: as §2

SMILES: C/C(=C\CC[C@](C)(O)[C@H]1CC[C@]2(C)[C@@H]1[C@H](O)C[C@@H]1[C@@]3(C)CC[C@H](O[C@@H]4O[C@H](CO)[C@@H](O)[C@H](O)[C@H]4O)C(C)(C)[C@@H]3CC[C@]12C)CO
- Drug metabolism (Liver cytosol [1]): metabolite_not_detected
- Retention_time (Liver microsome [2]): 16.7 min
- Drug metabolism (Liver microsome [3]): metabolite_detected
- Drug metabolism (Liver [4]): metabolite_detected
- Drug metabolism (Liver cytosol [5]): metabolite_not_detected
- Drug metabolism (Cytochrome P450 3A4): metabolite_detected
- Drug metabolism (Liver [6]): metabolite_detected
- Drug metabolism (Liver cytosol [7]): metabolite_not_detected
- Retention_time (Liver [8]): 16.7 min
- Drug metabolism (Liver microsome [9]): metabolite_detected
- Drug metabolism (Cytochrome P450 3A5): metabolite_detected
- Drug metabolism [10]: metabolite_detected
- Drug metabolism (Liver microsome [11]): metabolite_detected

SMILES: CC(C)(O)C(CC[C@](C)(O)[C@H]1CC[C@]2(C)[C@@H]1[C@H](O)C[C@@H]1[C@@]3(C)CC[C@H](O[C@@H]4O[C@H](CO)[C@@H](O)[C@H](O)[C@H]4O)C(C)(C)[C@@H]3CC[C@]12C)SC[C@H](NC(=O)CC[C@H](N)C(=O)O)C(=O)NCC(=O)O (some centres not stated)
- Drug metabolism (Liver microsome [3]): metabolite_not_detected
- Drug metabolism (Liver [4]): metabolite_not_detected
- Drug metabolism (Cytochrome P450 3A4): metabolite_not_detected
- Drug metabolism (Liver [6]): metabolite_not_detected
- Retention_time [12]: 10.6 min
- Drug metabolism (Liver microsome [9]): metabolite_not_detected
- Drug metabolism (Cytochrome P450 3A5): metabolite_not_detected
- Drug metabolism [10]: metabolite_detected
- Drug metabolism (Liver microsome [11]): metabolite_not_detected
